# Efflux pump inh – inhibitors of Candida efflux pumps in yeast, primary screen, S. cerevisiae, Nile Red, multiplex; S. cerevisiae Candida pump triplex; inhibition, % at 10 µM; actives 0.44% (n = 330,000);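 active = plate passing quality check with inhibition over a set limit, or well fluorescence over plate mean plus 4 SD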;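 also: Nile Red retained in pooled yeast measured as flow cytometry median fluorescence; 0% = buffer negative control and 100% = Enniatin B positive control; higher means more Nile Red kept so more efflux inhibition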
# MC4R antag cAMP – MC4R antagonists of cAMP signaling, primary screen, cell-based, TR-FRET, antagonist arm of biased-ligand search | MC4R-expressing cells, MTII-stimulated cAMP, LANCE TR-FRET | inhibition, % at 6.5 µM | actives 0.48% (n = 360,000) | AID 540295, 2011;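 active = inhibition above its plate's cutoff, the mean of tested wells on that plate plus 3 SD, cut at about 29% in these data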;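 also: 0% = Melanotan II alone and 100% = Melanotan II plus saturating MCL0020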
# Target sequence (P32245 whole entry, looked up): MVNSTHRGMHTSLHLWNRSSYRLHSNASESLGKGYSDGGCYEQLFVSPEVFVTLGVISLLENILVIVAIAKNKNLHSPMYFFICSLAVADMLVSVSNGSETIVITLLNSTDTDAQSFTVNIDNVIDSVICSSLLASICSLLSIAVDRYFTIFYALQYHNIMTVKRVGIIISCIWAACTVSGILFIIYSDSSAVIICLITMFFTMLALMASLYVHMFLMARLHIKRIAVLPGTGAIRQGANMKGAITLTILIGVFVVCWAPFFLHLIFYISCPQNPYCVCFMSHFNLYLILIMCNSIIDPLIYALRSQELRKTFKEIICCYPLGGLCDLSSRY
#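 Material: human MC4R-expressing U2OS cells. Probe or stimulus: Melanotan II challenge. Dosing: 6.5 µM single dose. Times: 30-min compound, 1-h challenge, 1-h detection, room temperature. Technique: TR-FRET with Eu-cAMP and labeled anti-cAMP, 671 nm. Replication: singlicate.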
# Calb FLC – C. albicans growth inhibition with fluconazole, primary screen, CaCi-2 strain, Alamar Blue fluorescence. C. albicans CaCi-2 (fluconazole-resistant clinical isolate) + fluconazole, 48 h. growth inhibition, % (concentration not given with the values). actives 0.57% (n = 300,000). AID 1979, 2009;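 active = growth inhibition above about 58% in most replicates, limit read from the data, passing the limit was not always enough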;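 also: all wells also contain fluconazole at 8 µg/ml as a sub-toxic cotreatment; 0% = median of DMSO wells and 100% = median of geldanamycin control wells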
# MC4R ag barr – MC4R agonists recruiting beta-arrestin, primary screen, cell-based, luminescence, agonist arm of biased-ligand search; Melanocortin receptor 4 (Homo sapiens), P32245; U2OS MC4R beta-arrestin complementation; percent of melanotan II response, DMSO zero; activation, % at 8.9 µM; actives 0.98% (n = 360,000);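 active = activation above a per-plate cutoff, the mean activation of sample wells on that plate plus 3 SD, cut at about 8% in these data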
# TAG inh – inhibitors of triacylglycerol accumulation, primary screen, cell-based, uHTS, fluorescence, H9c2; H9c2 cells, Nile Red lipid (TAG) fluorescence; cells loaded with 200 µM oleic acid; inhibition, % at 12.5 µM; actives 0.66% (n = 230,000); AID 651582, 2012;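 active = pattern-corrected inhibition of lipid staining of at least 50% with the nuclear-stain viability signal not falling by more than 50%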;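 also: 0% = DMSO wells and 100% = triacsin C control wells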
# GalR3 antag – GalR3 antagonists in HEK293 cells, primary screen, cell-based, fluorescence readout | Galanin receptor type 3 (Homo sapiens), O60755 | HEK293 GalR3-CNG cAMP membrane potential fluorescence; galR3 body fused to GalR1 C-terminus | inhibition, % at 3 µM | actives 0.44% (n = 360,000);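 active = inhibition above the screen-wide average plus 3 SD, cut at about 13% in these data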;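 also: forskolin and galanin both at EC90 stimulate the cells; cAMP rise reported by CNG channel membrane potential dye signal; 0% = forskolin plus galanin with DMSO and 100% = forskolin alone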
# Target sequence (O60755 1-299 limits assumed): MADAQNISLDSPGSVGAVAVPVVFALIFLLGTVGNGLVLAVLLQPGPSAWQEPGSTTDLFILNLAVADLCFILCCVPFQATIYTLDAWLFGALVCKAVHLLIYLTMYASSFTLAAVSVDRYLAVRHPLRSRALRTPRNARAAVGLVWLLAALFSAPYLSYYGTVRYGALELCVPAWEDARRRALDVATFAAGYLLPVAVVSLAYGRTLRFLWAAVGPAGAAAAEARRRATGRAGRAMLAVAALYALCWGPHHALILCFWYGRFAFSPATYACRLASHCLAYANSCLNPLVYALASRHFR
# Yeast cmpd fluor – flagged as fluorescent in efflux inhibitor counter-screen | shares compounds with Efflux pump inh | S. cerevisiae AD/pABC3, compound fluorescence, flow cytometry | fluorescence ratio to DMSO, % at 10 µM | actives 4% (n = 1,700) | AID 588517;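 active = fluorescence ratio to DMSO above its plate's cutoff, the plate mean ratio plus 5 SD, cut at about 210% in these data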;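 also: unstained yeast with no Nile Red so the signal is compound autofluorescence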
# Mdr1 pump inh – inhibitors of Candida albicans Mdr1 efflux, confirmation, flow cytometry, singleplex, Cherry Pick1 set | shares compounds with Efflux pump inh | S. cerevisiae AD/CaMDR1, Nile Red efflux | inhibition, % at 10 µM | actives 1% (n = 1,700); in the data active = inhibition above about 26%;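 also: 0% = DMSO vehicle and 100% = reference inhibitor; higher means more Nile Red retained so more efflux inhibition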
# Cdr2 pump inh – inhibitors of Candida albicans Cdr2 efflux pump, confirmation, S. cerevisiae AD/CaCDR2, flow cytometry, cherry pick 1, singleplex; Nile Red retention; Nile Red retention ratio vs DMSO, % at 10 µM; actives 4% (n = 1,700); AID 588520, 2011; shares compounds with Efflux pump inh; in the data active = Nile Red retention ratio vs DMSO above about 190%;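 also: higher ratio means more blocking of Cdr2 efflux of the dye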
# Cdr1 pump inh – inhibitors of Candida albicans Cdr1 efflux pump, confirmation, S. cerevisiae AD/CaCDR1, flow cytometry, cherry pick 1, singleplex. actives 1% (n = 1,700). inhibition, % at 10 µM. Nile Red efflux. AID 588522, 2011. shares compounds with Efflux pump inh;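 active = inhibition above the screen-wide mean plus twice its standard deviation, cut at about 32% in these data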
# The depositor's hits bear a star; x = not tested or not shown. Hits are enriched below; roughly 2.9% of the tested compounds scored in any of these assays.
SMILES,Efflux pump inh,MC4R antag cAMP,Calb FLC,MC4R ag barr,TAG inh,GalR3 antag,Yeast cmpd fluor,Mdr1 pump inh,Cdr2 pump inh,Cdr1 pump inh
CN(C(=O)c1cccc(NC(=O)Cc2ccc(NC(=O)C3CCN(C(=O)CCc4ccccc4)CC3)cc2)c1)C1CCCCC1,x,13.7,x,0.8,-27.3,-6.2,x,x,x,x
Cc1ccc2nc(-c3ccc(NC(=O)COC(=O)c4ccco4)cc3)sc2c1,3.1,-12.8,1.9,-0.6,x,-2.1,x,x,x,x
CC(=O)c1cc(C(=O)NC2CCCc3c2cnn3-c2cc(C)cc(C)c2)[nH]n1 (configuration not stated),-0.1,6.6,-0.6,0.1,-11.5,-2.5,x,x,x,x
Cc1ccc(C(C(=O)NC2CCCC2)N(C(=O)CCC(=O)Nc2cc(C)on2)c2ccccc2)cc1 (configuration not stated),-0.1,11.7,-1.6,-0.7,9.0,-5.5,110.1,0.4,122.6,0.5
Cc1noc(C)c1S(=O)(=O)Nc1ccc2c(c1)C(=O)N([C@@H](C)CO)C[C@H](C)[C@@H](CN(C)Cc1ccc(C(F)(F)F)cc1)OCCCC[C@H](C)O2,x,19.7,x,1.6,17.4,-6.4,x,x,x,x
Cc1ccccc1SCC(=O)Nc1cc(S(=O)(=O)N2CCOCC2)ccc1N1CCOCC1,0.8*,8.1,-0.1,-2.1,6.8,-3.0,107.9,-0.1,110.3,0.0
O=C(c1nc2ccccn2c1CNCCCn1nnc2ccccc21)N1CCOCC1,0.1,9.9,2.0,-0.8,x,1.8,x,x,x,x
CC1CN(C2CCCCC2)C(=S)N(c2ccccc2)C1=O (configuration not stated),x,4.8,x,-1.3,-20.3,-4.2,x,x,x,x
COc1ccc(S(=O)(=O)N(CCc2ccccc2)CC(=O)N/N=C/c2ccc3c(c2)OCO3)cc1,-0.4,1.4,1.4,1.6,x,-2.6,x,x,x,x
COc1ccccc1NC(=O)CC(c1ccc(OC(C)C)cc1)c1ccccc1OC (configuration not stated),0.4,7.4,2.7,-1.7,x,-10.8,x,x,x,x
CN1CCN(c2ccccc2NC(=O)c2ccc(-c3ccc(Cl)c(Cl)c3)o2)CC1,8.1*,14.4,-3.8,-3.6,12.8,-0.1,85.5,0.0,101.7,0.0
O=C(COC(=O)c1ccc2ncsc2c1)Nc1ccccc1Cl,0.0,0.7,x,-1.3,8.4,-2.4,x,x,x,x
COc1ccc(-c2ccc(CN3C(C)C(=O)N(Cc4cn(CCC5OCCO5)nn4)CCS3(=O)=O)cc2)cc1 (configuration not stated),x,-3.2,x,1.3,-15.2,-8.5,x,x,x,x
COc1ccc(CCCc2nnc(SCC(=O)Nc3cc(C)c(C)cc3Br)o2)cc1,0.8*,2.2,10.7,-3.5,x,-4.5,103.4,-0.8,108.3,0.0
Cc1cc(C)nc(N2CCC(C(=O)Nc3ccc(Oc4ccccc4)cc3)CC2)n1,0.1,-6.2,13.5,-0.8,x,-3.4,x,x,x,x
NS(=O)(=O)c1ccc(NC(=S)N2CCN(Cc3ccc(Cl)c(Cl)c3)CC2)cc1,-0.1,1.6,-1.9,-1.3,x,-9.4,x,x,x,x
C=CCNC(=S)NNC(=O)COc1ccc(Cl)cc1Cl,15.2*,-1.1,-1.4,-4.2,x,-6.2,104.5,-0.5,98.5,0.0
CC1(C(=O)Nc2ccc3c(c2)OCO3)Cc2c(-c3ccc4c(c3)OCO4)ccnc2O1 (configuration not stated),x,-11.1,x,-0.2,27.5,-3.3,x,x,x,x
CCOc1ccc(CSC2=NCCN2)cc1[N+](=O)[O-],-0.1,-2.5,-18.3,-1.1,30.6,-1.2,x,x,x,x
CC1(C)CC2(CC(c3cccs3)c3cc(Cl)c(O)cc3O2)NC(=S)N1 (configuration not stated),53.0*,3.6,2.8,-2.5,-14.8,-4.7,101.7,74.6*,113.8,0.0
O=C(Cn1cc(C(=O)C2CC2)c2ccccc21)NC1CCCC1,-0.1,4.4,21.3,-0.3,19.9,-3.3,x,x,x,x
COc1cc2c(cc1OC)CN(C(=S)Nc1ccccc1)CC2,0.0,15.4,-0.6,0.6,x,-7.7,x,x,x,x
COC(=O)c1cc2c(c3c4cc(F)ccc4n(S(=O)(=O)c4ccc(C)cc4)c13)C(=O)N(C)C2,x,x,x,x,x,-5.6,x,x,x,x
COc1ccc(C(=O)Nc2sc3c(c2C#N)CCN(C(C)=O)C3)cc1,0.8*,10.2,-4.6,-0.2,9.0,-4.2,98.9,-0.2,89.9,0.0
CCN(C(=O)COC(=O)c1cc(S(=O)(=O)N2CCOCC2)c(Cl)cc1Cl)C1CCS(=O)(=O)C1 (configuration not stated),0.9*,6.4,-5.1,-2.4,x,-3.2,107.8,0.0,87.3,-0.1
SMILES,Efflux pump inh,MC4R antag cAMP,Calb FLC,MC4R ag barr,TAG inh,GalR3 antag,Yeast cmpd fluor,Mdr1 pump inh,Cdr2 pump inh,Cdr1 pump inh
CCCN(C(=O)/C=C/c1ccc(S(=O)(=O)N(CC)CC)cc1)C1CCS(=O)(=O)C1 (configuration not stated),0.0,9.6,x,-1.9,3.2,-2.8,x,x,x,x
CC(C)Oc1cc(F)ccc1-c1cc(C(=O)Nc2cccc(C(F)(F)F)c2)[nH]n1,x,12.8,x,3.1,12.8,-7.7,x,x,x,x
COc1ccc(NC(=O)C2(C)CCN2CCc2ccccc2)cc1OC (configuration not stated),x,2.9,x,2.6,-11.9,-5.2,x,x,x,x
CSCCC(c1nc2ccccc2[nH]1)n1c(/C=C/c2ccc(F)c(F)c2)nc2ccccc21 (configuration not stated),x,x,x,x,x,-5.0,x,x,x,x
COc1cc(/C=C/C(=O)OCC(=O)NCC2CCCO2)ccc1OCC#N (configuration not stated),6.5*,4.5,-24.7,-1.3,x,7.2,97.8,-0.2,89.9,0.0
O=C(Nc1ccccc1C(=O)O)c1ccc(NC(=O)c2ccc(Br)o2)cc1,0.2,12.1,-12.4,-0.4,x,x,103.4,-0.1,93.0,0.0
COc1cc(N)c(Br)cc1C(=O)O,0.7*,-0.1,4.4,2.3,1.4,-1.7,91.9,-0.2,93.2,-0.1
COc1cc2c(cc1NC(=O)CSc1ccc(C)cc1)oc1ccccc12,0.0,7.3,-12.9,-0.7,x,-5.8,x,x,x,x
O=C(OCc1ccccc1)N1CCC2CC1c1ccc(/C=C/CCCCl)cc12 (configuration not stated),x,x,x,x,x,1.8,x,x,x,x

# Source: PubChem BioAssay
